Source: ChEMBL document CHEMBL3351472, “Synthesis and Biological Activity of 25-Hydroxy-2-methylene-vitamin D3 analogues monohydroxylated in the A-ring” (J Med Chem, 2014)

Key:
Rattus norvegicus [1] = experiment: Effect on bone calcium mobilization in weanling Sprague-Dawley rat assessed as serum calcium level at 32 pmol/day, ip administered as 4 consecutive daily doses measured 24 hrs after last dose (reference value: 4.2 to 4.9 mg/dL); type: functional
Rattus norvegicus [2] = experiment: Effect on intestinal calcium transport in weanling Sprague-Dawley rat assessed as increase in ratio of serosal to mucosal calcium level at 87 pmol/day, ip administered as 4 consecutive daily doses measured 24 hrs after last dose; type: functional
Rattus norvegicus [3] = experiment: Effect on intestinal calcium transport in weanling Sprague-Dawley rat assessed as increase in ratio of serosal to mucosal calcium level at 32 pmol/day, ip administered as 4 consecutive daily doses measured 24 hrs after last dose; type: functional
Rattus norvegicus [4] = experiment: Effect on intestinal calcium transport in weanling Sprague-Dawley rat assessed as increase in ratio of serosal to mucosal calcium level at 780 pmol/day, ip administered as 4 consecutive daily doses measured 24 hrs after last dose; type: functional
[5] = molecular target: T1, Vitamin D3 receptor (Rattus norvegicus) (UniProt P13053); experiment: Ratio of 1alpha,25-(OH)2D3 Ki to compound Ki for full-length recombinant rat vitamin D receptor after 30 mins by liquid scintillation counting
T1 sequence (whole entry): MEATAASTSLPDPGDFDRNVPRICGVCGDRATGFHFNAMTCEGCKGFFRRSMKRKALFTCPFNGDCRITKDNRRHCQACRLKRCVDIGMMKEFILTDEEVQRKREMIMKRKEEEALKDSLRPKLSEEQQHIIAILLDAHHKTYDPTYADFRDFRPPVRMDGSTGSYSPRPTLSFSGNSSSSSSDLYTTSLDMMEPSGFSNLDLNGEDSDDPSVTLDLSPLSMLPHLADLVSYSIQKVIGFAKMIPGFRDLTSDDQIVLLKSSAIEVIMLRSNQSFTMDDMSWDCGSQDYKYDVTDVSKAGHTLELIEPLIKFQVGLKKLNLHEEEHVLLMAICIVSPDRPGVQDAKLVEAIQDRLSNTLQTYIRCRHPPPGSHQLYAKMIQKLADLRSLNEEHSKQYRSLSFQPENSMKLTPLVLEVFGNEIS
Method in brief: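 Competitive binding to VDR was run against radiolabeled 1α,25-(OH)₂D₃ at 1 nM. […] Duplicate determinations were made on two separate occasions. Each value is the mean of the 1α,25-(OH)₂D₃ Ki divided by the analogue Ki.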

Rattus norvegicus [6] = experiment: Effect on bone calcium mobilization in weanling Sprague-Dawley rat assessed as serum calcium level at 780 pmol/day, ip administered as 4 consecutive daily doses measured 24 hrs after last dose (reference value: 4.2 to 4.9 mg/dL); type: functional
HL-60 = experiment: Ratio of 1alpha,25-(OH)2D3 ED50 to compound ED50 for induction of human HL60 cell differentiation by nitro blue tetrazolium reduction assay; type: functional
Method in brief: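 HL-60 promyelocytes were scored for maturation to monocytes as the percentage of cells reducing nitro blue tetrazolium. ED₅₀, the concentration giving 50% maturation, was taken from dose−response curves. The experiment was run in duplicate twice. Each value is the mean of the 1α,25-(OH)₂D₃ ED₅₀ divided by the analogue ED₅₀.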

[7] = molecular target: T1, Vitamin D3 receptor (Rattus norvegicus); experiment: Ratio of 1alpha,25-(OH)2D3 ED50 to compound ED50 for VDR-mediated 24-hydroxylase gene expression in rat ROS 17/2.8 cells after 16 hrs by luciferase reporter assay; type: cell-based
Method in brief: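 Rat osteosarcoma cells stably transfected with a 24-hydroxylase gene reporter plasmid were used as a transcription assay. ED₅₀ is the concentration raising luciferase activity by 50%, taken from dose−response curves. Each value is the ratio of the 1α,25-(OH)₂D₃ ED₅₀ to the analogue ED₅₀.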

Rattus norvegicus [8] = experiment: Effect on bone calcium mobilization in weanling Sprague-Dawley rat assessed as serum calcium level at 87 pmol/day, ip administered as 4 consecutive daily doses measured 24 hrs after last dose (reference value: 4.2 to 4.9 mg/dL); type: functional
Rattus norvegicus [9] = experiment: Effect on bone calcium mobilization in weanling Sprague-Dawley rat assessed as serum calcium level at 35100 pmol/day, ip administered as 4 consecutive daily doses measured 24 hrs after last dose (reference value: 4.2 to 4.9 mg/dL); type: functional
Rattus norvegicus [10] = experiment: Effect on intestinal calcium transport in weanling Sprague-Dawley rat assessed as increase in ratio of serosal to mucosal calcium level at 7020 pmol/day, ip administered as 4 consecutive daily doses measured 24 hrs after last dose; type: functional
Rattus norvegicus [11] = experiment: Effect on intestinal calcium transport in weanling Sprague-Dawley rat assessed as increase in ratio of serosal to mucosal calcium level at 35100 pmol/day, ip administered as 4 consecutive daily doses measured 24 hrs after last dose; type: functional
Rattus norvegicus [12] = experiment: Effect on bone calcium mobilization in weanling Sprague-Dawley rat assessed as serum calcium level at 7020 pmol/day, ip administered as 4 consecutive daily doses measured 24 hrs after last dose (reference value: 4.2 to 4.9 mg/dL); type: functional

Structure (SMILES) | Activity (Rattus norvegicus [1]) | Ratio (Rattus norvegicus [2]) | Ratio (Rattus norvegicus [3]) | Ratio (Rattus norvegicus [4]) | Ratio Ki [5] | Activity (Rattus norvegicus [6]) | Ratio ED50 (HL-60) | Ratio ED50 [7] | Activity (Rattus norvegicus [8]) | Activity (Rattus norvegicus [9]) | Ratio (Rattus norvegicus [10]) | Ratio (Rattus norvegicus [11]) | Activity (Rattus norvegicus [12])
C=C1CC(=C)[C@H](O)C/C1=C/C=C1\CCC[C@]2(C)[C@@H]([C@@H](C)CCCC(C)(C)O)CC[C@@H]12 | 4.3 mg/dL | 9.8 | 9 | 14.3 | 0.33 | 7.5 mg/dL | 0.22 | 0.2 | 4.8 mg/dL |  |  |  | 
C=C1CC/C(=C/C=C2\CCC[C@]3(C)[C@@H]([C@@H](C)CCCC(C)(C)O)CC[C@@H]23)C(=C)[C@H]1O | 4.8 mg/dL | 10.2 | 7.9 | 12.6 | 0.33 | 9.7 mg/dL | 4 | 1 | 4.9 mg/dL |  |  |  | 
C=C1CC/C(=C/C=C2\CCC[C@]3(C)[C@@H]([C@H](C)CCCC(C)(C)O)CC[C@@H]23)C(=C)[C@H]1O |  | 8.5 |  | 11.8 | 0.25 | 5.9 mg/dL | 2 | 1 | 4.5 mg/dL | 8.2 mg/dL | 9.8 | 11.3 | 8.8 mg/dL
C=C1CC/C(=C\C=C2/CCC[C@]3(C)[C@@H]([C@@H](C)CCCC(C)(C)O)CC[C@@H]23)C[C@H]1O |  |  |  |  | 0.1 |  | 0.07 | 0.07 |  |  |  |  | 
C=C1CC/C(=C/C=C2\CCC[C@]3(C)[C@@H]([C@@H](C)CCCC(C)(C)O)CC[C@@H]23)C[C@H]1O |  |  |  |  | 0.5 |  | 2.5 | 2 |  |  |  |  | 
C=C1CC(=C)[C@H](O)C/C1=C/C=C1\CCC[C@]2(C)[C@@H]([C@H](C)CCCC(C)(C)O)CC[C@@H]12 |  | 5.7 |  | 9.4 | 0.05 | 5.4 mg/dL | 0.005 | 0.0005 | 4.4 mg/dL |  | 10.2 | 9.7 | 8.2 mg/dL
C=C1CC[C@H](O)C/C1=C/C=C1\CCC[C@]2(C)[C@@H]([C@H](C)CCCC(C)(C)O)CC[C@@H]12 [CALCIFEDIOL ANHYDROUS] |  |  |  |  | 0.01 |  | 0.001 | 0.001 |  |  |  |  | 
C=C1CC/C(=C\C=C2/CCC[C@]3(C)[C@@H]([C@H](C)CCCC(C)(C)O)CC[C@@H]23)C[C@H]1O |  |  |  |  | 0.02 |  | 0.01 | 0.001 |  |  |  |  | 
C=C1CC/C(=C/C=C2\CCC[C@]3(C)[C@@H]([C@H](C)CCCC(C)(C)O)CC[C@@H]23)C[C@H]1O |  |  |  |  | 0.2 |  | 2.2 | 0.7 |  |  |  |  | 
C=C1[C@H](O)CC(=C/C=C2\CCC[C@]3(C)[C@@H]([C@@H](C)CCCC(C)(C)O)CC[C@@H]23)C[C@H]1O [DP001] |  |  |  |  | 1 |  | 25 | 29 |  |  |  |  | 
C=C1/C(=C\C=C2/CCC[C@]3(C)[C@@H]([C@H](C)CCCC(C)(C)O)CC[C@@H]23)C[C@@H](O)C[C@@H]1O [CALCITRIOL] |  |  |  |  |  | 7.5 mg/dL |  |  | 5 mg/dL |  |  |  | 
